This is an account of results in ChEMBL document CHEMBL1133718, “Structure-activity relationships and binding mode of styrylquinolines as potent inhibitors of HIV-1 integrase and replication of HIV-1 in cell culture” (J Med Chem, 2000).

In series [1] the test system is Human immunodeficiency virus 1. In words: Antiviral activities against HIV-1 replication in CEM cells and its ability to lower the viral charge supernatants was reported. It is filed as functional, organism-based. The following applies: Human immunodeficiency virus 1, CCRF-CEM. In outline: (§1)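 CEM cells infected with cell-free HIV-1 ([…] clone, produced by transfecting P4 cells), in triplicate; virus removed 2 h post-infection, then DMSO-dissolved drug added in fresh medium at increasing concentrations. 72 h supernatants infected HeLa-CD4-βGal (P4) reporter cells for 24 h; lysates incubated with CPRG, absorbance at 570 nm. Some cases used p24 antigen ELISA.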

Series [2] is described as follows: Toxic concentration, estimated by MTT transformation assay. It is filed as ADME, organism-based, Human immunodeficiency virus 1. The following applies: CEM cells; read-out: TC50 (the source's name). In outline: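 Cell viability by MTT: MTT solution (7.5 mg/mL, in phosphate buffer) added to infected, drug-treated CEM wells. Incubation 4 h at 37 °C under CO2, formazan dissolved in 10% SDS/10 mM HCl, absorbance read at 570 nm.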

The target in series [3] is T1, Human immunodeficiency virus type 1 integrase (Human immunodeficiency virus 1, UniProt Q7ZJM1). Briefly: Inhibitory activity against HIV-1 Integrase in 3'-end- processing. In outline:
(§2)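 3'-processing: 0.5 pmol U5A/U5B annealed duplex with 1 pmol purified recombinant full-length HIV-1 IN in 20 mM Tris pH 7.2, 30 mM NaCl, 10% glycerol, 10 mM DTT, 0.01% NP40, plus 10 mM MnCl2.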

In series [4] the target is T1, Human immunodeficiency virus type 1 integrase. In words: Inhibitory activity against HIV-1 Integrase in strand transfer (integration).
For series [5], the system named is Human immunodeficiency virus 1. In words: Antiviral activities against HIV-1 replication in CEM cells and its ability to lower the viral charge supernatants was reported; NR is not reached. The note with it: CCRF-CEM. Type of series: functional, organism-based. In outline: as §1
The target in series [6] is T1, Human immunodeficiency virus type 1 integrase. In words: Inhibitory activity against Integrase in 3'-end- processing. Summed up:
as §2

For series [7] the target is unchanged. Briefly: Inhibitory activity against Integrase in strand transfer (integration).
In series [8] the test system is Human immunodeficiency virus 1. Briefly: Inhibitory effect upon disintegration catalyzed by the (50-212) deletion mutant. It is filed as functional. Summed up:
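Disintegration reaction run with 0.5 pmol D38U3 substrate and 2 pmol of the His-tagged F185K soluble HIV-1 integrase core domain (residues 50-212), expressed and purified recombinantly. Potency is reported as IC50.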

Series [9] addresses T1, Human immunodeficiency virus type 1 integrase. Briefly: Inhibitory activity against HIV-1 Integrase in 3'-end- processing with purified recombinant enzyme.
Series [10] shares this target. In words: Inhibitory activity against HIV-1 Integrase in strand transfer (integration) with purified recombinant enzyme.

A value given as a limit tells only on which side of the number the result lay.

T1 sequence (Q7ZJM1 whole entry): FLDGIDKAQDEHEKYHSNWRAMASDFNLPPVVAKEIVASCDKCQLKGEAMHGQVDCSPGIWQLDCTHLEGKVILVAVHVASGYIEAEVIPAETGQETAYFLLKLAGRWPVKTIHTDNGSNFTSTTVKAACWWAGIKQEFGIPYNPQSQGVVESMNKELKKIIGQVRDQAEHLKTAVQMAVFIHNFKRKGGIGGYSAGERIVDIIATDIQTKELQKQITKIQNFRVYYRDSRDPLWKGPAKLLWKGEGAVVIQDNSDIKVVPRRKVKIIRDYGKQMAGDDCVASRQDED

Regarding `COc1cc(/C=C/c2ccc3ccc(C(=O)O)c(O)c3n2)cc(OC)c1O`, the IC50 in [1] was 9 µM; in [3], 4.9 µM; in series [4], 4.5 µM. For the same compound, the CC50 in series [2] was more than 100 µM.
In the case of `COC(=O)c1ccc2ccc(/C=C/c3ccc(O)c(O)c3)nc2c1O`, the NR entry in series [5] was “Not reached”. Further, the CC50 in series [2] is 9.2 µM. In addition, the half-maximal inhibitory concentration (IC50) in series [6] and in [7] was more than 100 µM in each case.
`COc1ccc(/C=C/c2ccc3ccc(C(=O)O)c(O)c3n2)cc1O`: the results for the IC50 in series [1], in [3] and in series [4] were 54 µM, 0.9 µM and 3.3 µM, respectively. Also, the CC50 in series [2] was 95 µM.
With `Cc1ccc2ccc(C(=O)O)c(O)c2n1`, the IC50 in series [1] and in series [4] was more than 100 µM each time. Moreover, the CC50 in [2] was more than 100 µM.
With `O=C(O)c1ccc2ccc(CCc3ccc(O)c(O)c3)nc2c1O`, the NR entry in [5] is “Not reached”. In [2], the CC50 is 61 µM. The IC50 in series [6] worked out at 2.3 µM; in series [7], 1.5 µM.
For `O=C(O)c1ccc2ccc(/C=C/c3ccco3)nc2c1O`, the half-inhibitory concentration (IC50) in [8] is 1.4 µM; in [1], more than 100 µM; in [9], 1.9 µM; in series [10] it was 5.1 µM. Also, the CC50 in [2] is more than 100 µM.
Turning to `Nc1ccc(/C=C/c2ccc3ccc(C(=O)O)c(O)c3n2)cc1`, the half-inhibitory concentration (IC50) in [8] was found to be 12 µM; in series [1], 50 µM; in series [3], 3.5 µM; in series [4] it was 2.2 µM. Further, the CC50 in series [2] was 100 µM.
Turning to `O=C(O)c1ccc2ccc(/C=C/c3cc(O)cc(O)c3)nc2c1O`, the concentration for half-maximal inhibition (IC50) in series [1] is more than 100 µM; in [6] it was 3.2 µM; in [7] it was 3.2 µM. Further, in [2], the CC50 is more than 100 µM.
As to `O=C(O)c1ccc2ccc(/C=C/c3cccnc3)nc2c1O`, the IC50 in series [8] was 5.1 µM; in [1], more than 100 µM; in series [3], 4.1 µM; in series [4] it was 11 µM. Besides, the CC50 in [2] is more than 100 µM.
On to `O=C(O)c1ccc2ccc(/C=C/c3ccc([N+](=O)[O-])cc3)nc2c1O`, for which the concentration for half-maximal inhibition (IC50) amounted to 2.2 µM in series [8], 1.2 µM in series [3] and 1.7 µM in series [4]. Further, in [5], the NR result was “Not reached”. In addition, the CC50 in [2] was 43 µM.
With `O=C(O)c1ccc2ccc(/C=C/c3cc(Br)c(O)c(Br)c3)nc2c1O`, the IC50 is 1.3 µM in [3] and 1.2 µM in series [4].
On to `O=C(O)c1ccc2ccc(/C=C/c3ccc(O)c(O)c3)nc2c1O`, for which, in [1], the half-inhibitory concentration (IC50) stood at 1.3 µM. Besides, the CC50 in series [2] is more than 100 µM.
The matching figures for `O=C(O)c1ccc2ccc(/C=C/c3cc(O)c(O)c(O)c3)nc2c1O`: 1.2 µM and 10 µM.
As for `Oc1ccc(/C=C/c2ccc3c(Cl)cc(Cl)c(O)c3n2)cc1O`, the NR result in series [5] is reported as “Not reached”. Besides, in [2], the CC50 is 17 µM. Also, the concentration for half-maximal inhibition (IC50) in series [6] and in [7] was more than 100 µM in each case.
As for `COc1cc(/C=C/c2ccc3ccc(C(=O)O)c(O)c3n2)cc(O)c1O`, the values for the IC50 in series [1], in [6] and in series [7] were 12 µM, 0.7 µM and 1.7 µM, respectively. Further, the CC50 in [2] is more than 100 µM.
As for `O=C(O)c1ccc2ccc(/C=C/c3ccccc3)nc2c1O`, the IC50 is 3.4 µM in series [8], 5.3 µM in [3] and 2.1 µM in series [4]. For the same compound, the NR entry in series [5] was “Not reached”. Also, the CC50 in [2] was 31 µM.
With `O=C(O)c1ccc2ccc(/C=C/c3cc(O)c(O)c(I)c3)nc2c1O`, the concentration for half-maximal inhibition (IC50) was 6.8 µM in series [1], 4 µM in series [6] and 4.9 µM in [7]. In addition, the CC50 in series [2] is more than 100 µM.
For `CC(=O)Nc1ccc(/C=C/c2ccc3ccc(C(=O)O)c(O)c3n2)cc1`, the results for the IC50 in [8], in series [3] and in series [4] were 1.7 µM, 1.4 µM and 1.2 µM, respectively. Besides, the NR entry in series [5] is “Not reached”. Also, in [2], the CC50 is 47 µM.
With `O=C(O)c1ccc2ccc(/C=C/c3ccsc3)nc2c1O`, the IC50 came out at 0.8 µM in [8], 3.4 µM in series [3] and 3 µM in series [4]. In addition, in [5], the NR result is listed as “Not reached”. Moreover, in series [2], the CC50 is 85 µM.
As for `O=C(O)c1ccc2ccc(/C=C/c3ccc(O)cc3)nc2c1O`, the IC50 came to 95 µM in [1], 1.6 µM in series [3] and 1.6 µM in series [4]. In addition, in [2], the CC50 is more than 100 µM.
With `COc1cc(/C=C/c2ccc3ccc(C(=O)O)c(O)c3n2)ccc1O`, the figures for the IC50 in series [1], in [3] and in series [4] were 3 µM, 2.8 µM and 3.7 µM, respectively. Also, the CC50 in series [2] was 95 µM.
The compound `O=C(O)c1ccc2ccc(/C=C/c3ccc(O)cc3O)nc2c1O` registered a half-inhibitory concentration (IC50) in series [1] of 80 µM. Besides, the CC50 in series [2] is more than 100 µM.
